The source of these data is ChEMBL document CHEMBL6078712, “Triterpenoid phthalimides as selective anti-cancer agents targeting mitochondrial apoptosis” (Eur J Med Chem, 2025).

pIC50: −log10 of the molar value. Calls of active or inactive are those of the source. The calls are words filed in the database; no cut-off is given here.

Data set [1] can be described thus: Metabolic stability in human liver microsomes assessed as parent compound remaining at 2 uM incubated for 60 mins in presence of NADPH by RF-MS analysis. The settings on record: read-out: Stability. Type of data set: ADME, Microsome. In short, it runs like this:
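Human plasma stability, plasma protein binding and liver microsome stability, each run in triplicate. Error deviations below 10 %.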

For data set [2], the system named is CCRF-CEM. In words: Induction of apoptosis in human CCRF-CEM cells assessed as downregulation of BCL-XL expression at 5 times IC50 incubated for 24 hrs by Western blotting analysis. In kind it is functional, cell-based. A digest of the protocol: (§1)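 30 µg protein per lane on SDS-PAGE, transferred to nitrocellulose, blocked in 5 % BSA/TBS-Tween. Primary antibodies overnight at 4 °C (Akt, P-Akt Ser473, STAT-3, caspase-3, PARP, cyclin D, cyclin A, Bcl-xL, Bak, Bid, Bim), then HRP secondary and ECL detection. GAPDH as loading control.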
In general terms: Immunoblotting shows a protein as a band on a membrane.

The test system of data set [3] is CCRF-CEM. In words: Induction of cell cycle arrest in human CCRF-CEM cells assessed as downregulation of Cyclin A expression at 5 times IC50 incubated for 24 hrs by Western blotting analysis. Type of data set: functional, cell-based. A digest of the protocol: as §1
Data set [4] has as its system CCRF-CEM. In words: Inhibition of DNA synthesis in human CCRF-CEM cells at 5 times IC50 incubated for 24 hrs by BrdU incorporation based flow cytometry. Type of data set: functional. A digest of the protocol: (§2)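 Fixed in ice-cold 70 % ethanol, DNA denatured in 2 M HCl for 30 min, neutralised with borax. Stained with anti-BrdU plus FITC secondary, then PI/RNase A for 1 h. Flow cytometry; % BrdU-positive cells.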
(In general: Dividing cells build labelled thymidine or BrdU into new DNA.)

Data set [5] deals with CCRF-CEM. In words: Induction of apoptosis in human CCRF-CEM cells assessed as necrotic cells at 1 times IC50 incubated for 24 hrs by Annexin V-FITC and PI staining based flow cytometric analysis (reference value: 0.4 %). In kind it is functional. A digest of the protocol: (§3)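 Washed in Ca2+-containing binding buffer, then stained 15 min at room temperature in the dark with Annexin V-FITC and propidium iodide (PI at half the kit-recommended level). Read at once by flow cytometry with a 488 nm laser, ≥10,000 cells. Debris excluded; quadrants viable, early apoptotic, late apoptotic/necrotic, necrotic. Three independent experiments.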
On the technique in general: Flow cytometry measures light scatter and fluorescence of single cells or particles in a stream.

For data set [6], the system named is CCRF-CEM. In words: Induction of apoptosis in human CCRF-CEM cells assessed as upregulation of BID expression at 1 to 5 times IC50 incubated for 24 hrs by Western blotting analysis. In kind it is functional, cell-based. In short, it runs like this:
as §1

Data set [7] in a line: Cytotoxicity against human K562-Tax cells assessed as inhibition of cell growth incubated for 72 hrs by MTS assay. In kind it is functional, cell-based. In short, it runs like this: (§4)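 MTS assay on eight human cancer lines and two non-tumour fibroblast lines. IC50 is the concentration that inhibits cell growth by 50 %. SD typically up to 15 % of the mean.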
Data set [8] has as its system CCRF-CEM. In words: Inhibition of DNA synthesis in human CCRF-CEM cells at 1 times IC50 incubated for 24 hrs by BrdU incorporation based flow cytometry. Type of data set: functional. A digest of the protocol: as §2
A further data set concerns HCT-116. In words: Cytotoxicity against human HCT-116 cells assessed as inhibition of cell growth incubated for 72 hrs by MTS assay. In kind it is functional, cell-based. The settings on record: HCT-116, 72 h. A digest of the protocol: as §4
The test system of data set [9] is CCRF-CEM. In words: Induction of apoptosis in human CCRF-CEM cells assessed as early apoptotic cells at 5 times IC50 incubated for 24 hrs by Annexin V-FITC and PI staining based flow cytometric analysis (reference value: 2.1 %). In kind it is functional. A digest of the protocol:
as §3

The subject of data set [10] is CCRF-CEM. In words: Induction of cell cycle arrest in human CCRF-CEM cells assessed as downregulation of AKT phosphorylation at 5 times IC50 incubated for 24 hrs by Western blotting analysis. In kind it is functional, cell-based. A digest of the protocol: as §1

In general, pIC50 refers to −log10 of the IC50, conventionally taken in molar units. With `CC(=O)O[C@H]1CC[C@]2(C)[C@H]3CC[C@@H]4[C@H]5[C@H](c6cc7c(c(-c8ccccc8)c6)C(=O)N(c6cc[nH]n6)C7=O)CC[C@]5(C(=O)O)CC[C@@]4(C)[C@]3(C)CC[C@H]2C1(C)C`, in data set [1], the remaining at 1 h, 2 µM came out at 81%. Moreover, the result in the data set on CCRF-CEM [2], in the data set with CCRF-CEM [3], in the data set with CCRF-CEM [6] and with CCRF-CEM [10] was Active. Moreover, the “inhibition (INH)” value in the data set with CCRF-CEM [4] is 9.9%; in the data set with CCRF-CEM [8] it was 23.6%. The Activity in the data set on CCRF-CEM [5] is on record as 0%; with CCRF-CEM [9], 7.9%. Also, the pIC50 is 4.88 in [7] and 5.02 in the data set on HCT-116.
